The target of data set [1] is T1, Glutamate NMDA receptor; Grin1/Grin2b (Rattus norvegicus, UniProt P35439+Q00960). In words: Positive allosteric modulation of recombinant rat GluN1a/GluN2B receptor expressed in Xenopus laevis oocytes assessed as increase in glycine/L-glutamate-induced channel current at 10 to 30 uM by two-electrode voltage clamp method relative to control. In kind it is cell-based. In a few lines:
(§1)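 TEVC at −40 mV, 23 °C, in 90 NaCl/1 KCl/0.5 BaCl/0.005 EDTA/10 HEPES (mM), pH 7.4. Oocytes expressed rat GluN1/GluN2A or GluN1/GluN2B. […] Some GluN2A oocytes were BAPTA-loaded. 4–17 oocytes from 1–3 frogs.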

The target in data set [2] is Glutamate NMDA receptor; Grin1/Grin2c (Rattus norvegicus, UniProt P35439+Q00961).
For data set [3], the target named is T2, Glutamate NMDA receptor; Grin1/Grin2c (Rattus norvegicus) (UniProt P35439+Q00961). Description: Positive allosteric modulation of recombinant rat GluN1a/GluN2C receptor expressed in Xenopus laevis oocytes assessed as increase in glycine/L-glutamate-induced channel current at 30 uM by two-electrode voltage clamp method relative to control. In kind it is cell-based. In a few lines:
(§2)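 Oocytes expressing rat GluN1/GluN2C or GluN2D, held at −40 mV in HEPES-buffered Ba2+ solution, pH 7.4, 23 °C. Current given as percent of agonist-alone response. Doubling concentration is the concentration giving 2-fold response; reported as […] log. 6–19 oocytes from 2–3 frogs.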

The nature of data set [4]: Aqueous solubility of the compound at pH 7.4 after 30 mins by nephelometric analysis. The data set is classed as physicochemical. To be noted: buffer.
In data set [5] the target is T3, Ionotropic glutamate receptor NMDA 1/2D (Rattus norvegicus) (UniProt P35439+Q62645). Description: Positive allosteric modulation of recombinant rat GluN1a/GluN2D receptor expressed in Xenopus laevis oocytes assessed as increase in glycine/L-glutamate-induced channel current at 30 uM by two-electrode voltage clamp method relative to control. The data set is classed as cell-based. The essentials:
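Oocytes expressing rat GluN1/GluN2C or GluN2D, held at −40 mV in HEPES-buffered Ba2+ solution, pH 7.4, 23 °C. […] Current given as percent of agonist-alone response. […] Doubling concentration is the concentration giving 2-fold response; reported as […] log. 6–19 oocytes from 2–3 frogs.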

In data set [6] the target is T4, Glutamate NMDA receptor; Grin1/Grin2a (Rattus norvegicus, UniProt P35439+Q00959). In words: Positive allosteric modulation of recombinant rat GluN1a/GluN2A receptor expressed in Xenopus laevis oocytes assessed as increase in glycine/L-glutamate-induced channel current at 10 to 30 uM by two-electrode voltage clamp method relative to control. The data set is classed as cell-based. In a few lines: as §1

Data set [7] addresses Ionotropic glutamate receptor NMDA 1/2D (Rattus norvegicus, UniProt P35439+Q62645).
The target in data set [8] is T1, Glutamate NMDA receptor; Grin1/Grin2b. In words: Positive allosteric modulation of recombinant rat GluN1a/GluN2B receptor expressed in Xenopus laevis oocytes assessed as change in 30 uM glycine/3 uM L-glutamate-induced channel current at 30 uM by two-electrode voltage clamp method (reference value: 84 +/- 1%). In kind it is cell-based. To be noted: read-out: %max. A general note: In two-electrode clamp one electrode senses voltage and the other passes current.

Data set [9] has as its target T3, Ionotropic glutamate receptor NMDA 1/2D (Rattus norvegicus). Description: Positive allosteric modulation of recombinant rat GluN1a/GluN2D receptor expressed in Xenopus laevis oocytes assessed as change in 30 uM glycine/0.5 uM L-glutamate-induced channel current at 30 uM by two-electrode voltage clamp method (reference value: 54 +/- 1%). In kind it is cell-based. The essentials:
(§3)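 Oocytes expressing rat GluN1/GluN2C or GluN1/GluN2D, TEVC at −40 mV, pH 7.4, 23 °C. […] 30 μM glycine in all solutions per footnote. Vehicle versus drug compared by paired t-test; mean ± SEM.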

Data set [10] addresses T2, Glutamate NMDA receptor; Grin1/Grin2c (Rattus norvegicus). Description: Positive allosteric modulation of recombinant rat GluN1a/GluN2C receptor expressed in Xenopus laevis oocytes assessed as change in 30 uM glycine/0.5 uM L-glutamate-induced channel current at 30 uM by two-electrode voltage clamp method (reference value: 54 +/- 1%). In kind it is cell-based. The essentials:
as §3

Data set [11] concerns the target T4, Glutamate NMDA receptor; Grin1/Grin2a. Description: Positive allosteric modulation of recombinant rat GluN1a/GluN2A receptor expressed in Xenopus laevis oocytes assessed as change in 30 uM glycine/3 uM L-glutamate-induced channel current at 30 uM by two-electrode voltage clamp method (reference value: 40 +/- 4%). In kind it is cell-based.
Data set [12] addresses T2, Glutamate NMDA receptor; Grin1/Grin2c (Rattus norvegicus). Description: Positive allosteric modulation of recombinant rat GluN1a/GluN2C receptor expressed in Xenopus laevis oocytes assessed as increase in glycine/L-glutamate-induced channel current by measuring log of doubling concentration by two-electrode voltage clamp method. The data set is classed as cell-based. In a few lines: as §2

In brackets after ≈: the same amount, converted by molar mass. Where only a bound is given, the exact number is not on record here.

T4 sequence (Q00959 whole entry, other chains not shown): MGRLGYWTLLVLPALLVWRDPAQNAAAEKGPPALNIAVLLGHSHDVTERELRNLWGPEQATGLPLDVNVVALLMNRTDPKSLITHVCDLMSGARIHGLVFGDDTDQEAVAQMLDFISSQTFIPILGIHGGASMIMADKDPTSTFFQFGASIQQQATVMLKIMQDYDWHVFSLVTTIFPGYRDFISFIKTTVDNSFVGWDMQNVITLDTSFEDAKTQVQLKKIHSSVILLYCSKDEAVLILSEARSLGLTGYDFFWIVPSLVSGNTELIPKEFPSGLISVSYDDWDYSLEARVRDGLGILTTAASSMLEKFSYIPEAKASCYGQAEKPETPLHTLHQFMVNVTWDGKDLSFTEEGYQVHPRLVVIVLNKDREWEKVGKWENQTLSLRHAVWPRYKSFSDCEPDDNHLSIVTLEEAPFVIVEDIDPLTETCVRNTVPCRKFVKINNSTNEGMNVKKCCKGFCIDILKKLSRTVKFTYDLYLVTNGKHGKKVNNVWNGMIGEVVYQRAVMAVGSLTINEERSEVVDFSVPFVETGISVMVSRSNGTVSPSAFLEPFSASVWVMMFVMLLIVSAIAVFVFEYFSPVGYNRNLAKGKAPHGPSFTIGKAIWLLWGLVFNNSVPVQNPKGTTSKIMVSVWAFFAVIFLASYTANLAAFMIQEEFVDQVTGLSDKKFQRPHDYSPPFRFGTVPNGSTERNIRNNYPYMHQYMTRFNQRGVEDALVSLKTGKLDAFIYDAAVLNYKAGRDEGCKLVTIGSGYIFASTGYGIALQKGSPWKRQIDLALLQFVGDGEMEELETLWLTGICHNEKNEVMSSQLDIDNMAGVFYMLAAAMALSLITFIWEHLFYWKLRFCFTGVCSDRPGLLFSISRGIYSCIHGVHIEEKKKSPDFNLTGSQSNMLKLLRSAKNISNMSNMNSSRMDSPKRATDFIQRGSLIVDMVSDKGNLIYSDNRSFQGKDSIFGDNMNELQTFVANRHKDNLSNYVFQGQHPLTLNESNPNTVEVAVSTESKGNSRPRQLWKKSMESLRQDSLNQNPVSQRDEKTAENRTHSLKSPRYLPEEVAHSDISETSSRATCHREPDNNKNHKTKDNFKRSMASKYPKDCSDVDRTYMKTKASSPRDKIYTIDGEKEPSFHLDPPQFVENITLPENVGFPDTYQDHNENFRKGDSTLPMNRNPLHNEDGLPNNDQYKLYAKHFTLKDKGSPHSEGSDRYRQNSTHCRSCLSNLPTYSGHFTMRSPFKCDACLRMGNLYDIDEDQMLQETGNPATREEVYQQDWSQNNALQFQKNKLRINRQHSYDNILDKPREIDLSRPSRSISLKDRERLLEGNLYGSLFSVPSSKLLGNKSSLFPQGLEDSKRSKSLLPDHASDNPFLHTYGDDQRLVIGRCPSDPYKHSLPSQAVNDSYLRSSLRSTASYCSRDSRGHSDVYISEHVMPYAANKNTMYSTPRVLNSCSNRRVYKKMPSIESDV
T1 sequence (Q00960 whole entry, other chains not shown): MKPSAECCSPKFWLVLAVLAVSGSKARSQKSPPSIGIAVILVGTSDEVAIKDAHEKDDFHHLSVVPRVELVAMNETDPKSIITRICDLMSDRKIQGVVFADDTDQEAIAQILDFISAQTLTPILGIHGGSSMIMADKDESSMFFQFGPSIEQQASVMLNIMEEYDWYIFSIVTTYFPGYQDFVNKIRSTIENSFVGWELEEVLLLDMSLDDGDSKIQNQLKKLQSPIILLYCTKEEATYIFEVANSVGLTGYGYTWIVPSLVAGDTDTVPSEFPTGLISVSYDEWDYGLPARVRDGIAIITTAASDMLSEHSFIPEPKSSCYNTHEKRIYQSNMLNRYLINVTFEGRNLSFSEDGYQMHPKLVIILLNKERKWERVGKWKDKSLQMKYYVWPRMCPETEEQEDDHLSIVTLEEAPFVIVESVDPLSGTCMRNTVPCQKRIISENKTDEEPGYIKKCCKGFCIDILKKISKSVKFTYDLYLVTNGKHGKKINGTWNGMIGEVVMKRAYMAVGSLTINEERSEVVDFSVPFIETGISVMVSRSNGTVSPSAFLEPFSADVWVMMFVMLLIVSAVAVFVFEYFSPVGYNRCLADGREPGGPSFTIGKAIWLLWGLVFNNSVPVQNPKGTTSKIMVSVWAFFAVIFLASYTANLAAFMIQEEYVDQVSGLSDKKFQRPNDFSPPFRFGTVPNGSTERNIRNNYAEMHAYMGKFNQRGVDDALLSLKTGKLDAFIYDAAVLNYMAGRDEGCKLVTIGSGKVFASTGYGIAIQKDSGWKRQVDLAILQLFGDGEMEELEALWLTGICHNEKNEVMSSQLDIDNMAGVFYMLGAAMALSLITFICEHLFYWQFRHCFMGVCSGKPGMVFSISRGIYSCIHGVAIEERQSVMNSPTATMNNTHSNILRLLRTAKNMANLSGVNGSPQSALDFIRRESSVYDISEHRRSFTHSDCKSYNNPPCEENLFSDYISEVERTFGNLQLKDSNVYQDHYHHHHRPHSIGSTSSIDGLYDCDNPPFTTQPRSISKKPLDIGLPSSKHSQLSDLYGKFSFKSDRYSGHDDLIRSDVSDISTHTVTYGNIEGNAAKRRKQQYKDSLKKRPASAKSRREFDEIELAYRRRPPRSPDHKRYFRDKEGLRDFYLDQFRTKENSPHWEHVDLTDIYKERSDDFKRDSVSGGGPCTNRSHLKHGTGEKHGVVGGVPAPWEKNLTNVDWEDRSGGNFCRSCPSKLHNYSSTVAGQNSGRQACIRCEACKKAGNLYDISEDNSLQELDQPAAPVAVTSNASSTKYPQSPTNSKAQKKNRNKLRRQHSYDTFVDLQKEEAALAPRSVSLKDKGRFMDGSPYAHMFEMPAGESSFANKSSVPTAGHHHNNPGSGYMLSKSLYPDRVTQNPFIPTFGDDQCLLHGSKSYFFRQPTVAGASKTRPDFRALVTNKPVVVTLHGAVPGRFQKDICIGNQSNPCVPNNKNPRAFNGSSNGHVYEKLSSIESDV

The term EC50 denotes the concentration that produces a half-maximal response. Low readings indicate a more potent agent, high ones a less potent agent. As usually defined, the kinetic solubility is the concentration staying in solution when a stock, usually in DMSO, is diluted into the medium. As for `COc1ccc(OC[C@H]2c3cccn3CCN2C(=O)c2cccc(Cl)c2)cc1`, the Activity entry in [1] and in data set [6] was “Not Active” each time. Besides, the 50% effective concentration (EC50) in [2] and in data set [7] was 2000 nM throughout. In addition, the %max amounted to 410% in data set [3] and 450% in [5]. Also, the solubility (kinetic) at 0.5 h in data set [4] amounted to 36 µM (≈ 14.3 µg/mL).

Regarding `COc1ccc(OCC2c3cccn3CC(=O)N2Cc2cccc(C(F)(F)F)c2)cc1` (stereo not drawn), the Activity entry in data set [1] and in data set [6] was “Not Active” each time. The results for the half-maximal effective concentration (EC50) in data set [2] and in data set [7] were 1260 nM and 1580 nM, respectively. Also, the %max worked out at 300% in data set [3] and 400% in [5]. Also, the solubility (kinetic) at 0.5 h in data set [4] is 57 µM (≈ 24.5 µg/mL).

Turning to `COc1ccc(OC[C@H]2c3cccn3CCN2C(=O)c2cccc(C(F)(F)F)c2)cc1`, the Activity entry in [1] and in [6] was “Not Active” in each case. Moreover, the EC50 in data set [2] and in data set [7] was 1260 nM throughout. The %max is 460% in data set [3] and 540% in data set [5]. In data set [4], this molecule yielded a solubility (kinetic) at 0.5 h of 58 µM (≈ 25 µg/mL).

For the molecule `COc1ccc(OCC2c3sccc3CCN2C(=O)c2cccc(Cl)c2)cc1` (stereo not drawn), the Activity result in [1] and in data set [6] was “Not Active” each time. The EC50 in [2] and in [7] was 3980 nM throughout. The %max in data set [3] was 280%; in [5], 350%. In data set [4], this molecule returned a solubility (kinetic) at 0.5 h of 46 µM (≈ 19 µg/mL).

`COc1ccc(OC[C@@H]2c3cccn3CC(=O)N2Cc2cccc(F)c2)cc1`: the Activity entry in data set [1] and in data set [6] was “Not Active” in each case. Also, the %max in [3] amounted to 100%; in data set [9], 72%; in data set [10] it was 57%; in [5] it was 88%; in data set [11] it was 45%. Also, the activity at 30 µM in data set [8] was determined as 85%. The solubility (kinetic) at 0.5 h in data set [4] came to 74 µM (≈ 28.2 µg/mL).

In the case of `COc1ccc(OC[C@@H]2c3cccn3CC(=O)N2Cc2cccc(C(F)(F)F)c2)cc1`, the Activity result in data set [1] and in [6] was “Not Active” in each case. The %max in data set [3] was found to be 84%; in data set [5], 88%. The solubility (kinetic) at 0.5 h in [4] came out at 57 µM (≈ 24.5 µg/mL).

As for `COc1ccc(OCC2c3cccn3CCN2C(=O)c2cccc(C(F)(F)F)c2)cc1` (stereo not drawn), the Activity entry in data set [1] and in data set [6] was “Not Active” throughout. Besides, the concentration giving a half-maximal response (EC50) is 1580 nM in data set [2] and 2000 nM in data set [7]. The values for the %max in [3] and in data set [5] were 380% and 290%, respectively. The same molecule showed a solubility (kinetic) at 0.5 h in [4] of 58 µM (≈ 25 µg/mL).

On to `COc1ccc(OCC2c3ccc(OC)cc3CC(=O)N2CCCC(F)(F)F)cc1` (stereo not drawn), for which the Activity result in data set [1] and in data set [6] was “Not Active” in each case. Also, the concentration for a half-maximal effect (EC50) was 7940 nM in data set [2] and 20000 nM in [7]. Further, the values for the %max in data set [3] and in data set [5] were 290% and 450%, respectively.

In the case of `COc1ccc(OC[C@@H]2c3cccn3CCN2C(=O)c2cccc(Cl)c2)cc1`, the Activity result in data set [1] and in data set [6] was “Not Active” in each case. For the same molecule, the results for the %max in [3] and in data set [5] were 98% and 99%, respectively. Besides, the solubility (kinetic) at 0.5 h in [4] worked out at 36 µM (≈ 14.3 µg/mL).

As to `COc1ccc(OCC2c3ccc(OCC(C)C)cc3CC(=O)N2Cc2cccc(Cl)c2)cc1` (stereo not drawn), the Activity in data set [1] and in data set [6] was 130% each time. Also, the results for the concentration giving a half-maximal response (EC50) in data set [2] and in [7] were 398 nM and 631 nM, respectively. For the same molecule, the %max in [3] amounted to 280%; in data set [5], 370%.

On to `COc1ccc(OCC2c3ccc(OC)cc3CC(=O)N2CC(F)(F)F)cc1` (stereo not drawn), for which, in [12], the log(activity) was more than -4.5. Further, the Activity entry in data set [1] and in data set [6] was “Not Active” throughout. Further, the %max in data set [3] worked out at 330%; in [5] it was 160%.

On to `COc1ccc(OCC2c3sccc3CCN2C(=O)/C=C/C(F)(F)F)cc1` (stereo not drawn), for which the Activity entry in [1] and in [6] was “Not Active” in each case. Moreover, the figures for the 50% effective concentration (EC50) in [2] and in data set [7] were 12600 nM and 15800 nM, respectively. For the same molecule, the figures for the %max in data set [3] and in [5] were 290% and 330%, respectively.

`COc1ccc(OCC2c3cccn3CCN2C(=O)c2cccc(Cl)c2)cc1` (stereo not drawn): the Activity result in data set [1] and in [6] was “Not Active” each time. The half-maximal effective concentration (EC50) is 2510 nM in [2] and 3160 nM in data set [7]. The %max in data set [3] and in data set [5] was 370% in each case. This molecule had a kinetic solubility at 0.5 h in data set [4] of 36 µM (≈ 14.3 µg/mL).

For `COc1ccc(OC[C@@H]2c3cccn3CCN2C(=O)c2cccc(C(F)(F)F)c2)cc1`, the Activity entry in [1] and in [6] was “Not Active” in each case. Moreover, the %max in data set [3] was determined as 99%; in data set [5] it was 98%. This molecule returned a kinetic solubility at 0.5 h in data set [4] of 58 µM (≈ 25 µg/mL).

For `COc1ccc(OC[C@H]2c3cccn3CC(=O)N2Cc2cccc(C(F)(F)F)c2)cc1`, the Activity entry in data set [1] and in [6] was “Not Active” in each case. Besides, the 50% effective concentration (EC50) in data set [2] and in data set [7] was 794 nM each time. Also, the results for the %max in data set [3] and in [5] were 280% and 330%, respectively. The kinetic solubility at 0.5 h in data set [4] was determined as 57 µM (≈ 24.5 µg/mL).

For the molecule `COc1ccc(OCC2c3ccsc3CCN2C(=O)c2cccc(Cl)c2)cc1` (stereo not drawn), the Activity entry in data set [1] and in data set [6] was “Not Active” in each case. Moreover, the EC50 was 3980 nM in data set [2] and 5010 nM in data set [7]. Also, the values for the %max in [3] and in data set [5] were 330% and 340%, respectively.

Regarding `COc1ccc(OCC2c3ccc(OC(C)C)cc3CC(=O)N2Cc2cccc(Cl)c2)cc1` (stereo not drawn), the Activity result in data set [1] and in data set [6] was “Not Active” each time. For the same molecule, the EC50 was 398 nM in data set [2] and 501 nM in data set [7]. Besides, the %max in [3] stood at 350%; in data set [5], 370%.

The values above are taken from ChEMBL document CHEMBL4627400, “Discovery of Dihydropyrrolo[1,2-a]pyrazin-3(4H)-one-Based Second-Generation GluN2C- and GluN2D-Selective Positive Allosteric Modulators (PAMs) of the N-Methyl-d-Aspartate (NMDA) Receptor” (J Med Chem, 2020).
